Measurements published in ChEMBL document CHEMBL1138183, “Design, synthesis, and biological evaluation of isoquinoline-1,3,4-trione derivatives as potent caspase-3 inhibitors” (J Med Chem, 2006).
The source made the active and inactive calls. No cut-off for these calls is given here. Peptide text beside a SMILES is read from it. * marks the point of attachment. Cbz = O=C(OCc1ccccc1)*; CH2F = FC*

Assays:
[1] = target: T1, Caspase-3 (Homo sapiens, UniProt P42574); experiment: Inhibition of caspase3
T1 sequence (P42574 whole entry): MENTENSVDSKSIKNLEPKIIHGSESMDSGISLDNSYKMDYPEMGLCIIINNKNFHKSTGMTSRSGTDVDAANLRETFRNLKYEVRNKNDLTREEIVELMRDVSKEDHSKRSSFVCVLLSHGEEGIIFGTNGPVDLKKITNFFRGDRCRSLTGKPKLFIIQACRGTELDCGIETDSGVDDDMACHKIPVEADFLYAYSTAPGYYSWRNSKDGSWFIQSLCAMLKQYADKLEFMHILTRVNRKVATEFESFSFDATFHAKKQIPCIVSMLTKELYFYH

[2] = target: Calpain 1 (Homo sapiens, UniProt P07384); experiment: Inhibition of calpain1; format: protein-complex assay
Sequence of Calpain 1 (P04632 whole entry): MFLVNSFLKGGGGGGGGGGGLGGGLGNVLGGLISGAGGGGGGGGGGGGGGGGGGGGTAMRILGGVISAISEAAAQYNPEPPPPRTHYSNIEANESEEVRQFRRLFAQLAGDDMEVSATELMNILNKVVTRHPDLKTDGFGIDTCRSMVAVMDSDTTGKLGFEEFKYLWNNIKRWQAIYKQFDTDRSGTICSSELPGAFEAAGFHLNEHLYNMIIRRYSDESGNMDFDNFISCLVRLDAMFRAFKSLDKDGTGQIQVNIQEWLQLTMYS
Sequence of Calpain 1 (P07384 whole entry): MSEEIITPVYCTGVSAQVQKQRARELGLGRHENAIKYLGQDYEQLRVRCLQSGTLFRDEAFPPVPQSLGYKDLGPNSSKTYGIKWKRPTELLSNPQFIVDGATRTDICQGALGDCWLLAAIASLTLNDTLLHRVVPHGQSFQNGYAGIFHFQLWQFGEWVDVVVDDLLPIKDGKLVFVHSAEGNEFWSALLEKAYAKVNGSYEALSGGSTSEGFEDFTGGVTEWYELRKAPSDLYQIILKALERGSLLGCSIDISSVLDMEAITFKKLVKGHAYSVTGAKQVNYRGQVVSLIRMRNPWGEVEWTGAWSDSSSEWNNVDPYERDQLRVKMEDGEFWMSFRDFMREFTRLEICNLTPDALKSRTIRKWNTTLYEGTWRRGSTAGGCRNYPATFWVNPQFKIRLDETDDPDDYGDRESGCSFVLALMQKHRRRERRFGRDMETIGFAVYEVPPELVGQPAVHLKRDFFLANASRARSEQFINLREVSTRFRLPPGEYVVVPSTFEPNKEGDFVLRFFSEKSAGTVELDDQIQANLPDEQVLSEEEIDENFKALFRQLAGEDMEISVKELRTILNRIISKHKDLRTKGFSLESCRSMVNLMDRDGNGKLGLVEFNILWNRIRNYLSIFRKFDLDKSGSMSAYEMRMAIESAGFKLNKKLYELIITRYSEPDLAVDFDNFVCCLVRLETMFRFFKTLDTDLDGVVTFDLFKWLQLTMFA
Summary of the method: (§1)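 Enzymes (caspases 2, 6 and 7; proteasome, trypsin, thrombin, papain, calpain-I) preincubated with inhibitor 30 min in their own buffer at optimal pH. Substrates at 10–100 µM, assayed at 35 °C. pNA release followed at 405 nm for 1–3 min; initial hydrolysis rate taken.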

[3] = system: Proteasome; experiment: Inhibition of proteasome; format: subcellular; summary of the method: as §1
[4] = target: T2, Papain (Carica papaya, UniProt P00784); experiment: Inhibition of papain; summary of the method: as §1
T2 sequence (P00784 whole entry): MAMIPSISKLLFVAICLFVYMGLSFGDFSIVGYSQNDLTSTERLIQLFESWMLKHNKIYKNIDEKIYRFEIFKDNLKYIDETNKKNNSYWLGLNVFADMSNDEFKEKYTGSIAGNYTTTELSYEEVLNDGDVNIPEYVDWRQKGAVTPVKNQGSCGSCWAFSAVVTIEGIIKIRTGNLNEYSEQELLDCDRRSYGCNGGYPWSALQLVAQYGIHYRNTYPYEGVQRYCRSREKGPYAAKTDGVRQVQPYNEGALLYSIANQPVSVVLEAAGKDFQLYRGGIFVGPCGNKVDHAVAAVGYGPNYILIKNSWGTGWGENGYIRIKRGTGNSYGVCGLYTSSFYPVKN

[5] = target: Trypsin (Homo sapiens, UniProt P07477+P07478+P35030); experiment: Inhibition of trypsin; format: protein assay; summary of the method: as §1
[6] = target: Prothrombin (Homo sapiens, UniProt P00734); experiment: Inhibition of thrombin; summary of the method: as §1
[7] = target: T3, Caspase-2 (Homo sapiens, UniProt P42575); experiment: Inhibition of caspase2; summary of the method: as §1
T3 sequence (P42575 whole entry): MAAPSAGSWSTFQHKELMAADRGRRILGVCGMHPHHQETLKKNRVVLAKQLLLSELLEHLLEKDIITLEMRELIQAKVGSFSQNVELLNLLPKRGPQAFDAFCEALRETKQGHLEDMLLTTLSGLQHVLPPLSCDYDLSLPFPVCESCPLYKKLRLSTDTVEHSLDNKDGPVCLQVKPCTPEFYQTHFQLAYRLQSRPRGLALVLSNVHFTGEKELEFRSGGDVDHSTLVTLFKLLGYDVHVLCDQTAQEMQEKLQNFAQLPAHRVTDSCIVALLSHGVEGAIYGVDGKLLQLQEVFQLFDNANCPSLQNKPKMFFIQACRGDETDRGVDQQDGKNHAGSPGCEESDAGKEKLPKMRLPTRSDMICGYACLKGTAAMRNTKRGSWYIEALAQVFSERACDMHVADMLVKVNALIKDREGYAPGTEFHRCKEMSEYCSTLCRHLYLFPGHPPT

[8] = target: T4, Caspase-6 (Homo sapiens, UniProt P55212); experiment: Inhibition of caspase6; summary of the method: as §1
T4 sequence (P55212 whole entry): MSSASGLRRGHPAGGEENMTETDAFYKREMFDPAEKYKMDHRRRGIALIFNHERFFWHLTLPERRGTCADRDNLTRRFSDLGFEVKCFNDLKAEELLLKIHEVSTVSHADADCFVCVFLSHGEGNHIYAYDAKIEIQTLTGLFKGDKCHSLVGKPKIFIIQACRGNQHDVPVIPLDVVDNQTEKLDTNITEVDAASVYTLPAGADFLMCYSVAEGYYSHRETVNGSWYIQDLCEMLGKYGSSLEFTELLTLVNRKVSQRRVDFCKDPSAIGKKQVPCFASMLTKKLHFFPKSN

[9] = target: T5, Caspase-7 (Homo sapiens, UniProt P55210); experiment: Inhibition of caspase7; summary of the method: as §1
T5 sequence (P55210 whole entry): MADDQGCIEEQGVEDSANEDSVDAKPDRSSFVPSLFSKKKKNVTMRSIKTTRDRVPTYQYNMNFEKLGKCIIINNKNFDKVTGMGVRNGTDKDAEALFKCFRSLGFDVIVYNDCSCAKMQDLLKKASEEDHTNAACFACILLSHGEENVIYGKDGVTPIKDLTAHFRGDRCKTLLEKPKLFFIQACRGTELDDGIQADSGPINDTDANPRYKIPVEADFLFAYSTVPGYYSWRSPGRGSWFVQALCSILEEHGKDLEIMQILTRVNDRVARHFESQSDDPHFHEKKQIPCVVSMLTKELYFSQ

[10] = target: Caspase-8 (Homo sapiens, UniProt Q14790); experiment: Inhibition of caspase8
Sequence of Caspase-8 (Q14790 217-374 limits assumed): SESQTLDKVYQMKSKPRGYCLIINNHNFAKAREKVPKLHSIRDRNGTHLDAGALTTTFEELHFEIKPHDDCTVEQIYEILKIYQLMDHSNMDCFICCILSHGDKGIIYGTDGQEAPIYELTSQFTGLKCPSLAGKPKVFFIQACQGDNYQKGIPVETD
Sequence of Caspase-8 (Q14790 385-479 limits assumed): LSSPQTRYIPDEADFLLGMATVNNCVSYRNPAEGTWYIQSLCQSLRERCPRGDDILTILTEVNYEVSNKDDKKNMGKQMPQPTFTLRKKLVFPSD

[11] = system: Rattus norvegicus; experiment: Decrease in infarct volume of ischemic damage in transient MCA occlusion model of Sprague-Dawley rat at 1 mg/kg, sc; format: functional
Summary of the method: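 Male Sprague-Dawley rats (200–240 g); transient MCA occlusion for 1.5 h. Drug in DMSO given sc at 0.5 mL/kg, 5 min after occlusion start. Sacrifice at 24 h; 2 mm coronal slices stained with TTC. Infarct volume corrected by indirect method (contralateral minus intact ipsilateral area); n=8 per group, mean ± SE vs saline-treated animals, one-way ANOVA with Dunnett's test.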

[12] = target: T6, Caspase-3 (Homo sapiens) (UniProt P42574); experiment: Inhibition of caspase3 activity in camptothecin-induced apoptotic Jurkat T cells at 2 uM; format: functional, cell-based
T6 sequence (whole entry): T1 sequence (P42574 whole entry)
Summary of the method: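 Jurkat cells (1 × 10⁵ cells/mL) preincubated 30 min at 37 °C, given inhibitor for 2 h, then 2 µM camptothecin for 4 h. Lysed by freeze–thaw cycles, spun at 12000g. Lysate assayed with 100 µM Ac-DEVD-AMC in HEPES pH 7.0, sucrose, CHAPS and DTT. AMC fluorescence (ex 360/em 460 nm) read 20 min at room temperature, normalised to Bradford protein.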

IC50 [1] [nM] | IC50 [2] [nM] | IC50 [3] [nM] | IC50 [4] [nM] | IC50 [5] [nM] | IC50 [6] [nM] | IC50 [7] [nM] | IC50 [8] [nM] | IC50 [9] [nM] | IC50 [10] [nM] | Activity [12] [RFU/µg/min] | SMILES | Activity [11] | Activity ([11]; route subcutaneous) [%]
25 | > 5000 | > 5000 | > 5000 | > 5000 | > 5000 | 231 | 124 | 64 | 288 | – | O=C(CCC(=O)N1CCCCC1)Nc1ccc2c(c1)C(=O)C(=O)NC2=O | – | –
68 | > 5000 | > 5000 | > 5000 | > 5000 | > 5000 | 859 | 201 | 136 | 1120 | – | O=C(O)CCC(=O)Nc1ccc2c(c1)C(=O)C(=O)NC2=O | – | –
83 | > 5000 | > 5000 | > 5000 | > 5000 | > 5000 | 530 | 283 | 139 | 575 | – | O=C(CCCl)Nc1ccc2c(c1)C(=O)C(=O)NC2=O | – | –
– | > 5000 | > 5000 | > 5000 | > 5000 | > 5000 | 1530 | 474 | 386 | – | – | O=C1NC(=O)c2ccccc2C1=O | inactive | –
113 | > 5000 | > 5000 | > 5000 | > 5000 | > 5000 | 537 | 137 | 218 | 835 | – | COc1ccccc1NC(=O)CCC(=O)Nc1ccc2c(c1)C(=O)C(=O)NC2=O | – | 77
1380 | > 5000 | > 5000 | > 5000 | > 5000 | > 5000 | 5670 | 2850 | 2710 | 24700 | – | O=C1NC(=O)c2cc(NC(=O)c3ccc([N+](=O)[O-])cc3)ccc2C1=O | – | –
– | – | – | – | – | – | – | – | – | – | 3.4 | CC(=O)N[C@@H](CC(=O)O)C(=O)N[C@@H](CCC(=O)O)C(=O)N[C@H](C(=O)N[C@H](C=O)CC(=O)O)C(C)C | – | –
40 | > 5000 | > 5000 | > 5000 | > 5000 | > 5000 | 233 | 216 | 63 | 425 | – | CC(=O)OC(C(=O)Nc1cccc2c1C(=O)C(=O)NC2=O)c1ccccc1 (configuration not stated) | – | –
– | – | – | – | – | – | – | – | – | – | 3.6 | CC(C)[C@H](NC(=O)OCc1ccccc1)C(=O)N[C@@H](C)C(=O)N[C@@H](CC(=O)O)C(=O)CF (Cbz-Val-Ala-Asp-CH2F) | – | –
